Our source for the IC50 values is ChEMBL document CHEMBL4613270, “Structure-Activity Relationship Study Enables the Discovery of a Novel Berberine Analogue as the RXRα Activator to Inhibit Colon Cancer” (J Med Chem, 2020).

The subject of the assay is KM12C. Briefly: Inhibition of cell proliferation of human KM12C cells incubated for 15 hrs by MTT assay. It counts as functional, cell-based. Summed up: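 Cells plated at 1×10⁴ per well, incubated overnight at 37 °C, then exposed to a concentration series for 15 h. MTT (5 mg/mL stock) added for 4 h at 37 °C. Formazan dissolved in DMSO and absorbance read at 570 nm. IC50 derived from the dose-response curve.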
(Tetrazolium assays rely on reduction of a dye to a coloured formazan, in cell work by metabolically active cells.)
In turn, `COc1cc2c(cc1OC)-c1cc3cc(OC)c(OC)cc3c[n+]1CC2` had an IC50 above 600 µM.
The result for `COc1ccc2c(c1)CC[n+]1cc3cc4c(cc3cc1-2)OCO4` reads 46.4 µM.
To `COc1cccc2c[n+]3c(cc12)-c1cc2c(cc1CC3)OCO2` belongs 118 µM; to `COc1cc2c(cc1OC)-c1cc3c(OC)cccc3c[n+]1CC2`, 270 µM.
The result for `c1ccc2c[n+]3c(cc2c1)-c1cc2c(cc1CC3)OCO2` reads 79.7 µM.
Compound `COc1cc2c(cc1OC)-c1cc3cccc(OC)c3c[n+]1CC2` displayed an IC50 of 166 µM. Compared with the last compound, the IC50 is about 2.1-fold higher.
Compound `COc1cc2cc3[n+](cc2cc1OC)CCc1cc2c(cc1-3)OCO2` [PSEUDOBERBERINE] had an IC50 of 467 µM.
Regarding `COc1ccc2c(c1)CC[n+]1cc3c(OC)c(OC)ccc3cc1-2`, half-maximal inhibition (IC50) required 37.9 µM.
To `COc1cc2c(cc1OC)-c1cc3ccc(OC)c(OC)c3c[n+]1CC2` [PALMATINE CHLORIDE] belongs 393 µM.
To `c1c2c(cc3c1OCO3)-c1cc3cc4c(cc3c[n+]1CC2)OCO4` belongs 57.2 µM; to `COc1ccc2c(c1)CC[n+]1cc3cc(OC)c(OC)cc3cc1-2`, 83.5 µM; to `COc1ccc2c(c1)CC[n+]1cc3ccccc3cc1-2`, 129 µM.
Compound `COc1cc2c(cc1OC)-c1cc3ccccc3c[n+]1CC2` had an IC50 above 600 µM.
To `COc1ccc2cc3[n+](cc2c1)CCc1cc2c(cc1-3)OCO2` belongs 52.7 µM.

As a reminder, the IC50 is the concentration at which inhibition is half-maximal. Read a high IC50 as weaker potency in that assay.
